RAD54 inh: inhibitors of human RAD54 branch migration | Q92698 | RAD54 Holliday junction branch migration, FAM/BHQ fluorescence | hit rate 0.14% among 360,000 | AID 602329 | inhibition, % at 10.4 µM;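 active = mean normalized replicate activity at least 40 and at least half of replicates scoring 40 or more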;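 also: 0% = median of neutral control wells and 100% = median of positive control wells; inhibitors cause a drop in the FAM fluorescence signal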
Target sequence (Q92698 whole entry, looked up): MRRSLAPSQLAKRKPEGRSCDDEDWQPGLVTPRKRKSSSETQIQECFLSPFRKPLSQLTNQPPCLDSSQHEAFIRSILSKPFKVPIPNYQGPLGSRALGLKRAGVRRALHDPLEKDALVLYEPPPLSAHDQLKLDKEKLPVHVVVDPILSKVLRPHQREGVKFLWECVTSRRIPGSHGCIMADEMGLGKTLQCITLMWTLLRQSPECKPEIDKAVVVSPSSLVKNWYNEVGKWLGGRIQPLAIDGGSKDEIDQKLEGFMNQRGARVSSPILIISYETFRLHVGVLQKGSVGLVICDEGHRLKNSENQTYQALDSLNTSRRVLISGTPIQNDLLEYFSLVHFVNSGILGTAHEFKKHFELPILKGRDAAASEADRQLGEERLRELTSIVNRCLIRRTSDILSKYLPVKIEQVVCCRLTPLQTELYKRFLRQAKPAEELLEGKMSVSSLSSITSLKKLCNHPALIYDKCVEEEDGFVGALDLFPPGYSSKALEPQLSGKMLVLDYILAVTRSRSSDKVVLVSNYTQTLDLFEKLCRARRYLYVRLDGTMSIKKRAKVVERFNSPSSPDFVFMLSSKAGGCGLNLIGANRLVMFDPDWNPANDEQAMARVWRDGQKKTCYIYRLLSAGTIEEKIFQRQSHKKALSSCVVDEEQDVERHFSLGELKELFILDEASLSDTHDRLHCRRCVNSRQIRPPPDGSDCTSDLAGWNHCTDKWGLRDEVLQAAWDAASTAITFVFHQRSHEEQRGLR
S100A4 MyoIIA: inhibitors of human S100A4 binding to myosin IIA peptide | P26447 | S100A4/TAMRA-MyoIIA peptide fluorescence polarization | inhibition, % at 10.7 µM | hit rate 0.14% among 360,000;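 active = mean inhibition of at least 70% across replicates, with every replicate also reaching that level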
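System – human S100A4 monomer protein, biochemical binding assay · Buffer or medium – Calcium-containing HEPES buffer, pH 7.2 · Timing – 5 min between mix addition and reading · Also added – TAMRA-labelled myosin IIA heavy-chain peptide probe, 5 nM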
RAD52 inh: blocks human RAD52 DNA annealing; P43351; recombinant RAD52 DNA annealing, FRET fluorescence; inhibition, % at 18.7 µM; hit rate 0.46% among 360,000;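 active = every replicate showing at least 50% inhibition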
AF4-AF9 inh: blocks AF4 peptide binding to human AF9; inhibition, % at 10 µM; AlphaScreen, biotin-AF4 peptide binding to FLAG-AF9; P42568; AID 651704; hit rate 0.47% among 350,000;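 active = every replicate reaching a set inhibition limit, whatever the replicate mean, cut at about 25% in these data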;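 also: 0% = plate neutral control median and 100% = total signal loss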
Xi reactivation: X-chromosome reactivation activator; XiGFP mouse fibroblasts, % GFP-positive cells imaging, 3 d; cells co-treated with 5-aza-dC sensitizer; scaled so ellipticine positive control = 100%; activation, % at 7.58 µM; hit rate 0.055% among 360,000; AID 743238;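 active = mean normalized replicate activation at least 10% and every replicate at or above 10%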;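 also: 0% = median of on-plate neutral control wells and 100% = ellipticine 6 µM median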
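System: 68-5-11 XiGFP fibroblast line | Buffer or medium: DMEM containing 5-aza-dC | Compound: Single point | Times: Compounds 3 days, fix/stain 15 min at room temperature | Benchmarks: Positive control ellipticine, 6 µM final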
Casp6 inh: caspase-6 (human) enzyme inhibition; inhibition, % at 12.5 µM; hit rate 0.53% among 350,000; purified caspase-6, Z-VEID-R110 cleavage fluorescence;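 active = mean inhibition across replicates at least about 35%, with every replicate also reaching that limit, limit read from the data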;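 also: 0% = median of neutral control wells and 100% = no fluorescence left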
The depositor's hits bear a star; · = no result given. Rows were chosen to be rich in hits. Some 1.3% of all compounds tested hit in one or more screens of this group.

SMILES | RAD54 inh | S100A4 MyoIIA | RAD52 inh | AF4-AF9 inh | Xi reactivation | Casp6 inh
C/C(=N\Nc1ccc(C(=O)O)cc1)c1ccc(Br)cc1 | 0 | -6 | -15 | -3 | 0 | 43*
Cc1ccc(CNC(=O)c2cc3c(=O)n(C)c4ccccc4c3n2C)cc1 | 8 | 3 | -15 | -2 | 0 | -1
O=C(O)CCc1ccc(-c2cccs2)n1NC(=O)c1ccccc1Br | -4 | · | · | · | · | ·
C[C@@H]1CN([C@@H](C)CO)C(=O)c2cc(NS(=O)(=O)c3cn(C)cn3)ccc2O[C@@H](C)CCCCO[C@H]1CN(C)Cc1ccc(C(F)(F)F)cc1 | 2 | -2 | 6 | 1 | -1 | -6
O=C(O)c1ccc(Cn2cc(/C=C\[N+](=O)[O-])c3ccccc32)o1 | 2 | -11 | -39 | 5 | 0 | 38*
CC(NC(=S)NC1CCCCC1)c1ccc(C(C)(C)C)cc1 (stereo not given) | 3 | 0 | 5 | 1 | 0 | 42*
C[C@@H]1CCCCO[C@@H](CN(C)S(=O)(=O)c2ccc(Cl)cc2)[C@H](C)CN([C@H](C)CO)C(=O)c2cc(NC(=O)C3CCCCC3)ccc2O1 | 4 | -3 | 28 | 1 | 0 | -1
COc1ccc(CN(C)C[C@@H]2Oc3ccc(NS(=O)(=O)c4ccccc4)cc3C(=O)N([C@H](C)CO)C[C@H]2C)cc1 | -2 | -17 | -6 | 0 | 0 | 2
CO[C@@H]1CN(C)C(=O)c2ccc(NC(=O)CC(F)(F)F)cc2OC[C@H](C)N(C(C)=O)C[C@H]1C | · | -27 | -53 | -8 | 0 | -3
Cc1ccccc1Nc1c(-c2ccccn2)nc2ccccn12 | · | 0 | 15 | 42* | 0 | 0
CNC[C@H]1OCCCC[C@@H](C)Oc2ccc(NS(C)(=O)=O)cc2C(=O)N([C@@H](C)CO)C[C@@H]1C | -5 | -33 | -193 | -5 | -1 | -4
CCCC#Cc1cnc2c(c1)C(=O)N([C@@H](C)CO)C[C@H](C)[C@@H](CN(C)S(=O)(=O)c1cccc(OC)c1)O2 | -14 | 8 | 10 | 3 | 0 | -1
Cc1cccc(OCC(=O)NNC(=O)c2ccc3nc[nH]c3c2)c1 | 1 | -11 | -7 | 1 | -1 | 41*
COc1ccc(OCCN2CCC(C(=O)NC(c3ccccn3)c3ccccc3OC)CC2)cc1 (stereo not given) | -18 | 6 | -7 | 3 | 0 | 49*
CN(C)CCCNC(=O)C[C@@H]1CC[C@H]2[C@@H](COC[C@@H](O)CN2Cc2ccc(Cl)c(Cl)c2)O1 | 6 | 137* | 28 | 4 | 0 | -10
COc1ccccc1CN(C)C[C@@H]1OCc2cn(nn2)CCCC(=O)N([C@@H](C)CO)C[C@H]1C | · | · | · | · | 0 | ·
COc1ccc2c3c([nH]c2c1)[C@H](CO)NCC31CCN(C(=O)Nc2ccc(F)cc2F)CC1 | · | -9 | 76* | 15 | 0 | ·
CCOC(=O)c1cc2c(c(-c3cccc(-c4cccc(F)c4)c3)n1)[C@H](CCO)N(S(=O)C(C)(C)C)C2 (stereo not given in full) | -6 | 62 | -47 | 2 | 0 | 1
CCOC(=O)c1ccccc1-n1c(C)cc(C2N=C(N)Nc3nc4ccccc4n32)c1C (stereo not given) | -1 | 2 | 0 | 25* | · | 7
CCC(=O)Nc1ccc(F)c(Cl)c1 | 4 | · | · | · | · | ·
Cn1c(NCc2ccccc2)nc2cc(-c3ccccc3)sc2c1=O | -2 | -3 | -5 | 0 | 0 | 2
CS(=O)(=O)N1C[C@H](O)COC[C@@H]2O[C@H](CC(=O)NCc3ccc(-c4ccccc4)cc3)CC[C@H]21 | 0 | -13 | 58* | 15 | 0 | 1
C[C@@H]1CN([C@@H](C)CO)C(=O)c2cccc(NC(=O)Nc3cccc4ccccc34)c2O[C@H]1CN(C)CC1CC1 | 15 | -10 | -11 | 11 | 0 | 38*
CN1CCc2cc3c(c4c2[C@H]1[C@H](O)c1ccccc1-4)OCO3 | 99* | 33 | 46 | -3 | 0 | 49*
O=C(CCN1CCCCC1)N[C@H]1CC[C@H](CCn2cc(-c3ccccc3)nn2)O[C@@H]1CO | -11 | 124* | 3 | 0 | 0 | -1
SMILES | RAD54 inh | S100A4 MyoIIA | RAD52 inh | AF4-AF9 inh | Xi reactivation | Casp6 inh
COc1ccc(C#Cc2ccc([C@H]3[C@H]4CN(S(=O)(=O)c5ccccc5)CCCCN4[C@H]3CO)cc2)cc1 | -7 | 123* | -12 | -3 | 0 | -3
COCCCNC(=S)Nc1ccc2nc(N3CCOCC3)cc(C)c2c1 | 6 | -1 | -7 | 4 | 0 | 0
O=C1NN(c2ccc(Cl)c(Cl)c2)C(=O)/C1=C/c1ccc(-c2ccccc2C(=O)O)o1 | 2 | -4 | -30 | 5 | 0 | 37*
CCOC(=O)c1c(NC(=O)C2CC(Cl)=CCC2C(=O)O)sc2c1CC(C)(C)OC2 (stereo not given) | · | 0 | -7 | -1 | 0 | 43*
O=C(O)/C(=C\c1ccc(Br)cc1)c1ccc(S(=O)(=O)N2CCCCC2)s1 | · | -1 | -24 | -1 | 0 | 34
Cc1ccccc1S(=O)(=O)N1C[C@H](O)COC[C@@H]2O[C@@H](CC(=O)NCc3ccccc3Cl)CC[C@H]21 | -3 | 115* | 8 | 2 | 0 | 0
CCN1CCN(CCNC(=O)c2ccc3c(c2)N(Cc2ccc(F)cc2)C(=O)/C(=C/c2ccccc2)S3)CC1 | 66* | -1 | 73* | 58* | 0 | -90
O=c1cc(-c2ccc(O)cc2)oc2c1ccc1ccccc12 | · | 2 | -9 | 0 | -1 | 2
CC(C)NC(=O)N(C)C[C@@H]1Oc2ccc(N(S(C)(=O)=O)S(C)(=O)=O)cc2C(=O)N(C)C[C@@H]1C | · | · | · | · | 0 | ·
CN1C(=O)c2cc(NC(=O)C3CCCCC3)ccc2OC[C@H]2O[C@@H](CC(=O)NCCc3ccncc3)CC[C@@H]21 | -7 | 4 | -2 | 0 | 0 | 0
O=C(C1CCCC1)N1CC2(C1)[C@@H](c1ccccc1)[C@@H](CO)N2CC1CCCC1 | · | 1 | -67 | 2 | 0 | -1
C[C@H](CO)N1C[C@H](C)[C@@H](CN(C)C(=O)Nc2cccc3ccccc23)Oc2c(NC(=O)C3CCOCC3)cccc2C1=O | 9 | -3 | -5 | -1 | 0 | 52*
CCOc1cc2[nH]c(=S)n(Cc3ccc(C(=O)NCC(OC)OC)cc3)c(=O)c2cc1OCC | -5 | · | · | · | · | ·
CCC(=O)/C=C1/Sc2ccc(OC)cc2N1CCO | · | -6 | -4 | -6 | 0 | 1
COc1ccc(S(=O)(=O)N(C)C[C@@H]2Oc3ccc(NC(=O)Nc4ccccc4)cc3CC(=O)N([C@@H](C)CO)C[C@@H]2C)cc1 | 72* | -6 | 0 | 3 | 0 | -3
CC(C)NC(=O)N1CC2(C1)[C@@H](c1ccccc1)[C@@H](CO)N2C(=O)C1CCOCC1 | · | 12 | -7 | -3 | 0 | 0
COc1ccc(S(=O)(=O)Nc2ccc3c(c2)C(=O)N([C@@H](C)CO)C[C@@H](C)[C@H](CN(C)C(=O)Nc2ccccc2)OCCCC[C@@H](C)O3)cc1 | 3 | 103* | -41 | 1 | 0 | -3

Screening data deposited in PubChem by Broad Institute.
